Measurements taken from ChEMBL document CHEMBL2417509, “Synthesis and biological evaluation of prodigiosene conjugates of porphyrin, estrone and 4-hydroxytamoxifen” (2013).

Key:
Assay type in all cases: functional
TK-10 = assay: Cytotoxicity against human TK10 cells after 2 days by sulforhodamine B assay; conditions: TK-10, 48 h
Summary of the method: (§1)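 NCI DTP NCI60 multi-dose screen (59 human tumour lines available). Cells exposed to compound over a 5-log mol/L concentration range for 2 days, then fixed and stained with sulphorhodamine B, with optical density read. Growth inhibition calculated relative to time-zero cells and untreated cells, giving GI50 (half-maximal growth inhibition concentration). Average of two replicates.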

RXF 393 = assay: Cytotoxicity against human RXF393 cells after 2 days by sulforhodamine B assay; conditions: RXF 393, 48 h
Summary of the method: (§2)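 NCI60 multi-dose screen, 59 human tumour lines available. Cells exposed to compound across a 5-log mol/L concentration range for 2 days, then fixed and stained with sulphorhodamine B, optical density read. Growth inhibition calculated against time-zero control and untreated cells. GI50 derived from the dose series, average of two replicates.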

A498 = assay: Cytotoxicity against human A498 cells after 2 days by sulforhodamine B assay; conditions: A498, 48 h; summary of the method: as §2
SK-OV-3 = assay: Cytotoxicity against human SKOV3 cells after 2 days by sulforhodamine B assay; conditions: SK-OV-3, 48 h; summary of the method: as §2
OVCAR-8 = assay: Cytotoxicity against human OVCAR8 cells after 2 days by sulforhodamine B assay; conditions: OVCAR-8, 48 h; summary of the method: as §2
OVCAR-5 = assay: Cytotoxicity against human OVCAR5 cells after 2 days by sulforhodamine B assay; conditions: OVCAR-5, 48 h; summary of the method: as §2
OVCAR-3 = assay: Cytotoxicity against human OVCAR3 cells after 2 days by sulforhodamine B assay; conditions: OVCAR-3, 48 h; summary of the method: as §2
IGROV-1 = assay: Cytotoxicity against human IGROV1 cells after 2 days by sulforhodamine B assay; conditions: IGROV-1, 48 h; summary of the method: as §2
SK-MEL-5 = assay: Cytotoxicity against human SK-MEL-5 cells after 2 days by sulforhodamine B assay; conditions: SK-MEL-5, 48 h; summary of the method: as §2
MDA-MB-435 = assay: Cytotoxicity against human MDA-MB-435 cells after 2 days by sulforhodamine B assay; conditions: MDA-MB-435, 48 h; summary of the method: as §2
SK-MEL-2 = assay: Cytotoxicity against human SK-MEL-2 cells after 2 days by sulforhodamine B assay; conditions: SK-MEL-2, 48 h; summary of the method: as §2
M14 = assay: Cytotoxicity against human M14 cells after 2 days by sulforhodamine B assay; conditions: M14, 48 h; summary of the method: as §2
LOX IMVI = assay: Cytotoxicity against human LOXIMVI cells after 2 days by sulforhodamine B assay; conditions: 48 h; summary of the method: as §2
U-251 = assay: Cytotoxicity against human U251 cells after 2 days by sulforhodamine B assay; conditions: U-251, 48 h; summary of the method: as §1
SF-539 = assay: Cytotoxicity against human SF539 cells after 2 days by sulforhodamine B assay; conditions: SF-539, 48 h; summary of the method: as §2
SNB-19 = assay: Cytotoxicity against human SNB19 cells after 2 days by sulforhodamine B assay; conditions: SNB-19, 48 h; summary of the method: as §1
SF-268 = assay: Cytotoxicity against human SF268 cells after 2 days by sulforhodamine B assay; conditions: SF-268, 48 h; summary of the method: as §2
SW-620 = assay: Cytotoxicity against human SW620 cells after 2 days by sulforhodamine B assay; conditions: SW-620, 48 h; summary of the method: as §1
KM12 = assay: Cytotoxicity against human KM12 cells after 2 days by sulforhodamine B assay; conditions: KM12, 48 h; summary of the method: as §2
NCI-H522 = assay: Cytotoxicity against human NCI-H522 cells after 2 days by sulforhodamine B assay; conditions: NCI-H522, 48 h; summary of the method: as §2
HOP-92 = assay: Cytotoxicity against human HOP92 cells after 2 days by sulforhodamine B assay; conditions: HOP-92, 48 h; summary of the method: as §2
NCI-H23 = assay: Cytotoxicity against human NCI-H23 cells after 2 days by sulforhodamine B assay; conditions: NCI-H23, 48 h; summary of the method: as §2
HOP-62 = assay: Cytotoxicity against human HOP62 cells after 2 days by sulforhodamine B assay; conditions: HOP-62, 48 h; summary of the method: as §2
RPMI-8226 = assay: Cytotoxicity against human RPMI8226 cells after 2 days by sulforhodamine B assay; conditions: RPMI-8226, 48 h; summary of the method: as §2
K562 = assay: Cytotoxicity against human K562 cells after 2 days by sulforhodamine B assay; conditions: K562, 48 h; summary of the method: as §2
HL-60(TB) = assay: Cytotoxicity against human HL-60(TB) cells after 2 days by sulforhodamine B assay; conditions: HL-60, 48 h
Summary of the method: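 NCI60 multi-dose screen: cells exposed to compound over a 5-log mol/L concentration range for 2 days, then fixed and stained with sulphorhodamine B and optical density read. Growth inhibition calculated relative to time-zero control and untreated cells; GI50 reported as average of two replicates.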

MDA-MB-468 = assay: Cytotoxicity against human MDA-MB-468 cells after 2 days by sulforhodamine B assay; conditions: MDA-MB-468, 48 h; summary of the method: as §2
T47D = assay: Cytotoxicity against human T47D cells after 2 days by sulforhodamine B assay; conditions: 48 h; summary of the method: as §1
BT-549 = assay: Cytotoxicity against human BT549 cells after 2 days by sulforhodamine B assay; conditions: BT-549, 48 h; summary of the method: as §2
[1] = read-out: LC50 (the source's name)

## CCC(=C(c1ccc(OCCN(C)C)cc1)c1ccc(OC(=O)CCCCC(=O)C2=C(C)/C(=C/c3[nH]c(-c4ccc[nH]4)cc3OC)N=C2C)cc1)c1ccccc1
TK-10
  GI50: 12.9 µM
  LC50: 50.1 µM
  TGI: 25.1 µM
RXF 393
  GI50: 3.89 µM
  LC50 (concentration killing 50% of cells): 44.7 µM
  TGI: 17.8 µM
A498
  GI50: 12.9 µM
  LC50: 53.7 µM
  TGI: 26.3 µM
SK-OV-3
  GI50: 14.1 µM
  LC50 (concentration killing 50% of starting cells): 52.5 µM
  TGI: 26.9 µM
OVCAR-8
  GI50: 6.61 µM
  LC50: 47.9 µM
  TGI: 19.9 µM
OVCAR-5
  GI50: 10.5 µM
  LC50: 47.9 µM
  TGI: 22.4 µM
OVCAR-3
  GI50: 11.7 µM
  LC50: 63.1 µM
  TGI: 26.9 µM
IGROV-1
  GI50: 13.2 µM
  LC50: > 100 µM
  TGI: 45.7 µM
SK-MEL-5
  GI50: 1.62 µM
  LC50 (concentration killing 50% of cells): 6.03 µM
  TGI: 3.09 µM
MDA-MB-435
  GI50: 6.92 µM
  TGI: 45.7 µM
MDA-MB-435; [1]
  CC50: > 100 µM
SK-MEL-2
  GI50: 16.6 µM
  LC50: 67.6 µM
  TGI: 33.1 µM
M14
  GI50: 1.82 µM
  TGI: 3.98 µM
M14; [1]
  CC50: 8.71 µM
LOX IMVI
  GI50: 2.04 µM
  LC50: 43.6 µM
  TGI: 5.13 µM
U-251
  GI50: 7.76 µM
  LC50: > 100 µM
  TGI: 30.2 µM
SF-539
  GI50: 12.9 µM
  LC50: 58.9 µM
  TGI: 27.5 µM
SNB-19
  GI50: 8.13 µM
  TGI: 23.4 µM
SNB-19; [1]
  CC50: 56.2 µM
SF-268
  GI50: 7.76 µM
  LC50 (concentration killing 50% of cells): > 100 µM
  TGI: 30.2 µM
SW-620
  GI50: 3.16 µM
  LC50 (concentration killing 50% of cells): 34.7 µM
  TGI: 11.5 µM
KM12
  GI50: 3.72 µM
  LC50: 46.8 µM
  TGI: 14.4 µM
NCI-H522
  GI50: 3.55 µM
  LC50: 43.6 µM
  TGI: 14.4 µM
HOP-92
  GI50: 1.12 µM
  TGI: 6.31 µM
HOP-92; [1]
  CC50: 47.9 µM
NCI-H23
  GI50: 12.6 µM
  LC50 (concentration killing 50% of cells): 69.2 µM
  TGI: 29.5 µM
HOP-62
  GI50: 12.3 µM
  TGI: 24.5 µM
HOP-62; [1]
  CC50: 50.1 µM
RPMI-8226
  GI50: 3.16 µM
  LC50 (concentration killing 50% of cells present at time zero): > 100 µM
  TGI: 19 µM
K562
  GI50: 3.16 µM
  LC50 (concentration killing 50% of cells): 72.4 µM
  TGI: 12.6 µM
HL-60(TB)
  GI50: 18.2 µM
  TGI: 41.7 µM
HL-60(TB); [1]
  CC50: 97.7 µM
MDA-MB-468
  GI50: 2.45 µM
  LC50: 41.7 µM
  TGI: 14.8 µM
T47D
  GI50: 1.38 µM
  LC50 (concentration killing 50% of cells): 39.8 µM
  TGI: 6.03 µM
BT-549
  GI50: 3.55 µM
  LC50 (concentration killing 50% of cells present at time zero): 41.7 µM
  TGI: 17 µM
